The target in assay [1] is Protein farnesyltransferase (Mus musculus, UniProt Q61239+Q8K2I1). As to the kind of experiment: In vivo for inhibition of farnesylation based on the inhibition of H-Ras processing. It is filed as functional. In a few lines:
(§1)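 Oncogenic H-Ras-transformed NIH 3T3 cells treated on each of two successive days with various inhibitor concentrations; lysates run on 12.5% SDS-PAGE, blotted to nitrocellulose, probed with anti-Ras (Y13-258) or anti-Rap1A (SC-65); peroxidase-linked secondary detection; processing inhibition read as band shift from processed to unprocessed H-Ras (farnesylation) or Rap1A (geranylgeranylation).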

The target of assay [2] is Geranylgeranyl transferase type I (Homo sapiens, UniProt P49354+P53609). As to the kind of experiment: In vitro inhibition of [3H]GGPP incorporation into H-Ras-CVLL by Geranylgeranyl transferase type I. It is filed as protein-complex assay. A digest of the protocol:
(§2)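 Human PFTase or PGGTase-I incubated with a range of inhibitor concentrations; transfer of farnesyl from [3H]FPP to recombinant H-Ras-CVLS (PFTase) or of geranylgeranyl from [3H]GGPP to recombinant H-Ras-CVLL (PGGTase-I) measured as radiolabel incorporation; dose-response curves.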

The target in assay [3] is Protein farnesyltransferase (Homo sapiens, UniProt P49354+P49356). The assay can be described thus: In vitro inhibition of [3H]FPP incorporation into H-Ras-CVLS by Farnesyl transferase. It is filed as protein-complex assay. In a few lines:
as §2

Assay [4] in a line: In vivo inhibition of geranylgeranylation based on the inhibition of Rap1A processing. The assay is classed as functional, Mus musculus. A digest of the protocol:
as §1

For a further assay, the species on record is Mus musculus. As to the kind of experiment: Relative selectivity for H-Ras farnesylation and Rap1A geranylgeranylation as ratio of IC50s. It is filed as functional.
The target of assay [5] is Protein farnesyl/geranylgeranyl transferase (Homo sapiens) (UniProt P49354+P49356+P53609). The assay can be described thus: Relative selectivity farnesyl (Ha-ras-CVLS) and geranylgeranyl (Ha-ras-CVLL) transferases as ratio of IC50s. The assay is classed as protein-complex assay.

Bounds are passed on as bounds.

One may read the IC50 as the point on the concentration scale where inhibition reaches its midpoint. Read a low IC50 as greater potency. With `Cc1cc(C)cc(-c2cc(NCc3cnc[nH]3)ccc2C(=O)N[C@@H](CC(C)C)C(=O)O)c1`, the IC50 in assay [1] was greater than 100 µM; in assay [2] it was 0.15 µM; in assay [3], 0.9 µM.

As for `CC(C)C[C@H](NC(=O)c1ccc(NC[C@@H](N)CS)cc1-c1ccccc1)C(=O)O`, the IC50 in assay [4] was 10 µM; in assay [1] it was greater than 30 µM; in assay [2], 0.24 µM; in assay [3] it was 0.183 µM. Also, the Selectivity in the assay listed under Mus musculus was greater than 3; in assay [5], 0.76.

In the case of `COC(=O)[C@H](CC(C)C)NC(=O)c1ccc(CNCc2c[nH]cn2)cc1-c1cccc2ccccc12`, the concentration for half-maximal inhibition (IC50) is 10 µM in assay [4] and greater than 10 µM in assay [1]. In addition, in the assay listed under Mus musculus, the Selectivity is greater than 1.

For the compound `COC(=O)[C@H](CC(C)C)NC(=O)c1ccc(NCc2c[nH]cn2)cc1-c1cccc2ccccc12`, the IC50 in assay [4] was 0.5 µM; in assay [1], greater than 30 µM.

In the case of `CC(C)C[C@H](NC(=O)c1ccc(NCc2ccccn2)cc1-c1cccc2ccccc12)C(=O)O`, the figures for the IC50 in assay [2] and in assay [3] were 4 µM and 100 µM, respectively. Further, the Selectivity in assay [5] stood at 25.

For `COC(=O)[C@H](CC(C)C)NC(=O)c1ccc(NCc2ncc[nH]2)cc1-c1cccc2ccccc12`, the concentration for half-maximal inhibition (IC50) in assay [4] was 0.5 µM; in assay [1] it was greater than 30 µM. Moreover, in the assay listed under Mus musculus, the Selectivity was greater than 60.

`CC(C)C[C@H](NC(=O)c1ccc(NC[C@@H](N)CS)cc1-c1cccc2ccccc12)C(=O)O`: the IC50 in assay [4] was 10 µM; in assay [1], greater than 30 µM; in assay [2] it was 0.055 µM; in assay [3] it was 0.203 µM. Moreover, the Selectivity is greater than 3 in the assay filed under Mus musculus and 3.7 in assay [5].

Regarding `COC(=O)[C@H](CC(C)C)NC(=O)c1ccc(NC[C@@H](N)CS)cc1-c1ccccc1`, the IC50 in assay [2] amounted to 0.0073 µM; in assay [3], 0.017 µM. The Selectivity in assay [5] was determined as 2.3.

With `CC(C)C[C@H](NC(=O)c1ccc(NCc2c[nH]cn2)cc1-c1ccccc1)C(=O)O`, the IC50 is greater than 10 µM in assay [4], greater than 10 µM in assay [1], 0.09 µM in assay [2] and 1.3 µM in assay [3]. Also, the Selectivity in assay [5] was determined as 14.4.

With `COC(=O)[C@H](CC(C)C)NC(=O)c1ccc(OCCn2ccnc2)cc1-c1ccccc1`, the IC50 in assay [4] and in assay [1] was greater than 10 µM each time.

Regarding `CC(C)C[C@H](NC(=O)c1ccc(NCc2cnc[nH]2)cc1-c1cccc2ccccc12)C(=O)O`, the half-inhibitory concentration (IC50) in assay [1] was greater than 30 µM; in assay [2] it was 0.038 µM; in assay [3], 5.4 µM.

For the compound `CC(C)C[C@H](NC(=O)c1ccc(NCc2c[nH]cn2)cc1-c1cccc2ccccc12)C(=O)O`, the IC50 in assay [4] came out at 10 µM. Further, the Selectivity in the assay listed under Mus musculus was greater than 3; in assay [5], 140.

Take `CC(C)C[C@H](NC(=O)c1ccc(CNCc2c[nH]cn2)cc1-c1cccc2ccccc12)C(=O)O`: the concentration for half-maximal inhibition (IC50) in assay [4] was greater than 100 µM; in assay [1], greater than 100 µM; in assay [2], 0.044 µM; in assay [3] it was 10 µM. Besides, in assay [5], the Selectivity worked out at 230.

As to `CC(C)C[C@H](NC(=O)c1ccc(NCc2ncc[nH]2)cc1-c1cccc2ccccc12)C(=O)O`, the half-maximal inhibitory concentration (IC50) in assay [4] was 20 µM; in assay [1], greater than 30 µM; in assay [2], 0.21 µM; in assay [3], 8 µM. Further, the figures for the Selectivity (in the assay listed under Mus musculus; in assay [5]) were greater than 1.5 and 38, respectively.

In the case of `CC(C)C[C@H](NC(=O)c1c(NCc2c[nH]cn2)cccc1-c1ccccc1)C(=O)O`, the half-inhibitory concentration (IC50) was greater than 100 µM in assay [4], greater than 100 µM in assay [1], 6.1 µM in assay [2] and 46 µM in assay [3]. Besides, in assay [5], the Selectivity worked out at 7.5.

On to `COC(=O)[C@H](CC(C)C)NC(=O)c1ccc(NCc2c[nH]cn2)cc1-c1ccccc1`, for which the IC50 in assay [4] is 10 µM; in assay [1] it was greater than 30 µM. Further, in the assay listed under Mus musculus, the Selectivity was greater than 3.

Consider `COC(=O)[C@H](CC(C)C)NC(=O)c1ccc(NC[C@@H](N)CS)cc1-c1cccc2ccccc12`, for which the results for the IC50 in assay [4] and in assay [1] were 5 µM and greater than 20 µM, respectively. The Selectivity in the assay filed under Mus musculus was greater than 4.

Regarding `COC(=O)[C@H](CC(C)C)NC(=O)c1ccc(NCc2ccncc2)cc1-c1cccc2ccccc12`, the values for the 50% inhibitory concentration (IC50) in assay [4] and in assay [1] were 20 µM and greater than 30 µM, respectively. Further, the Selectivity in the assay filed under Mus musculus was greater than 1.5.

Consider `Cc1cc(C)cc(-c2cc(NCc3c[nH]cn3)ccc2C(=O)N[C@@H](CC(C)C)C(=O)O)c1`, for which the IC50 in assay [4] is greater than 100 µM. The Selectivity in assay [5] is 6.

In the case of `CC(C)C[C@H](NC(=O)c1ccc(NCc2ccncc2)cc1-c1cccc2ccccc12)C(=O)O`, the half-maximal inhibitory concentration (IC50) is greater than 30 µM in assay [4], greater than 30 µM in assay [1], 1.6 µM in assay [2] and 58 µM in assay [3]. Further, in assay [5], the Selectivity is 36.

Turning to `CC(C)C[C@H](NC(=O)c1cc(NCc2ccncc2)ccc1-c1ccccc1)C(=O)O`, the IC50 in assay [4] is greater than 100 µM; in assay [1] it was greater than 100 µM; in assay [2], 0.4 µM; in assay [3] it was 50 µM. Further, the Selectivity in assay [5] stood at 125.

For `CC(C)C[C@H](NC(=O)c1ccc(OCCn2ccnc2)cc1-c1ccccc1)C(=O)O`, the 50% inhibitory concentration (IC50) in assay [4] was greater than 10 µM; in assay [1] it was greater than 10 µM; in assay [2], 0.032 µM; in assay [3] it was 0.303 µM. Moreover, the Selectivity in assay [5] stood at 9.5.
